Data reported in ChEMBL document CHEMBL5120856, “New salicylic acid derivatives, double inhibitors of glycolate oxidase and lactate dehydrogenase, as effective agents decreasing oxalate production” (Eur J Med Chem, 2022).
Activity calls are given as the source filed them. The calls are words filed in the database; no cut-off is given here.

How the values were obtained:
[1] = molecular target: T1, 2-Hydroxyacid oxidase 1 (Homo sapiens) (UniProt Q9UJM8); assay: (§1) Inhibition of N-terminal His-tagged human recombinant glycolate oxidase expressed in Escherichia coli BL21 (DE3) cells using glycolate as substrate at 20 uM preincubated for 5 mins followed by substrate addition and measured after 1 min in the presence of DCHBS by horseradish peroxidase coupled colorimetric method relative to control; settings: time 6.0 min
T1 sequence (whole entry): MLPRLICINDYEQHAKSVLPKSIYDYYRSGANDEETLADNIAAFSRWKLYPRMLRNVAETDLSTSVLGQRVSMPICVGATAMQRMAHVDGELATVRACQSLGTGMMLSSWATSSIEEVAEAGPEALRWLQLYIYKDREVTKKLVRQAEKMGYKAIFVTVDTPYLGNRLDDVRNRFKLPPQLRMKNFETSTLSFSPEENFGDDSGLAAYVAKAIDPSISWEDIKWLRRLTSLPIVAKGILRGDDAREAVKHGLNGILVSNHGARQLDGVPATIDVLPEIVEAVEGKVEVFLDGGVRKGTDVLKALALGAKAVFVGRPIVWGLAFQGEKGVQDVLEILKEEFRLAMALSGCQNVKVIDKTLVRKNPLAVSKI

[2] = molecular target: T2, 2-Hydroxyacid oxidase 1 (Mus musculus) (UniProt Q9WU19); assay: as §1, with “mouse” for “human”; settings: time 6.0 min
T2 sequence (whole entry): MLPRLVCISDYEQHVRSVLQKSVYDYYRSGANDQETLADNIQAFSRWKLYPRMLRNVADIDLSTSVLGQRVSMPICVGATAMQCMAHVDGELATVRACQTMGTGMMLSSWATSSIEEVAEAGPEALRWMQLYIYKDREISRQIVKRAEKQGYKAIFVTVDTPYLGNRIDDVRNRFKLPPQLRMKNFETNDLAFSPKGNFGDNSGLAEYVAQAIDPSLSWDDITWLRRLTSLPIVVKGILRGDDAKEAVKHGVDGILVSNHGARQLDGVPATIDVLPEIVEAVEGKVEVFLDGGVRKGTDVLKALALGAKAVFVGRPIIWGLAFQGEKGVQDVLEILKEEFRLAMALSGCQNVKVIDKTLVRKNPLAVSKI

2-Hydroxyacid oxidase 1 [3] = molecular target: T3, 2-Hydroxyacid oxidase 1 (Homo sapiens, UniProt Q9UJM8); assay: Inhibition of N-terminal His-tagged human recombinant glycolate oxidase expressed in Escherichia coli BL21 (DE3) cells using glycolate as substrate preincubated for 10 mins followed by substrate addition and measured after 10 mins by Amplex red and horseradish peroxidase based fluorescence assay
T3 sequence (Q9UJM8 whole entry): T1 sequence (whole entry)

2-Hydroxyacid oxidase 1 [4] = molecular target: T4, 2-Hydroxyacid oxidase 1 (Mus musculus, UniProt Q9WU19); assay: Inhibition of N-terminal His-tagged mouse recombinant glycolate oxidase expressed in Escherichia coli BL21 (DE3) cells using glycolate as substrate preincubated for 10 mins followed by substrate addition and measured after 10 mins by Amplex red and horseradish peroxidase based fluorescence assay
T4 sequence (Q9WU19 whole entry): T2 sequence (whole entry)

[5] = molecular target: T5, L-lactate dehydrogenase A chain (Homo sapiens, UniProt P00338); assay: Inhibition of human recombinant LDHA using pyruvate as substrate preincubated for 10 mins followed by substrate addition and measured every 60 sec for 10 mins in the presence of NADH by fluorescence assay
[6] = molecular target: T6, L-lactate dehydrogenase B chain (Homo sapiens, UniProt P07195); assay: Inhibition of human recombinant LDHB using pyruvate as substrate preincubated for 10 mins followed by substrate addition and measured every 60 sec for 10 mins in the presence of NADH by fluorescence assay
T6 sequence (P07195 whole entry): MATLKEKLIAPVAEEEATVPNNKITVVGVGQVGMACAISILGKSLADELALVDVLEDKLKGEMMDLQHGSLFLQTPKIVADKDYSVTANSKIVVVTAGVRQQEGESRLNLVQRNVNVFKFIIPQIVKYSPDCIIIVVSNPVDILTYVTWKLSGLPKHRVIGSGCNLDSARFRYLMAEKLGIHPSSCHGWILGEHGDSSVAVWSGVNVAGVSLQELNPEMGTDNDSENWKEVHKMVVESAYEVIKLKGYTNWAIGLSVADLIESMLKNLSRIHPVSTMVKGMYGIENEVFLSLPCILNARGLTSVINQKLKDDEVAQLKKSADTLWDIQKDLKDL

Hepatocyte [7] = assay: Inhibition of GO/LDHA in hyperoxaluric-primary hepatocyte isolated from Agxt1 knockdown PH1 C57BL/6 mouse assessed as relative oxalate output at 10 uM measured at 24 hrs in the presence of glycolate relative to control; format: cell-based
Procedure, shortened: (§2)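 Agxt1-/- mouse primary hepatocytes cultured with 5 mM glycolate, inhibitor at 10 μM; extracellular oxalate measured by colorimetric kit 24 and 48 h after inhibitor addition; relative oxalate = oxalate with inhibitor over oxalate without inhibitor; negative values mean below detection limit; mean of three/four replicates ± SD.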

Hepatocyte [8] = assay: Inhibition of GO/LDHA in hyperoxaluric-primary hepatocyte isolated from Agxt1 knockdown PH1 C57BL/6 mouse assessed as relative oxalate output at 10 uM measured at 48 hrs in the presence of glycolate relative to control; format: cell-based; procedure, shortened: as §2
Hepatocyte [9] = assay: Inhibition of GO/LDHA in hyperoxaluric-primary hepatocyte isolated from Grhpr-knockdown PH2 C57BL/6 mouse assessed as relative oxalate output at 10 uM measured at 24 hrs in the presence of glycolate relative to control; format: cell-based
Procedure, shortened: (§3)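 Grhpr-/- mouse primary hepatocytes cultured with 10 mM glycolate, inhibitor at 10 μM; extracellular oxalate determined colorimetrically at 24 and 48 h post-treatment, expressed relative to untreated medium (RO); negative RO means below detection limit; three/four replicates, mean ± SD.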

Hepatocyte [10] = assay: Inhibition of GO/LDHA in hyperoxaluric-primary hepatocyte isolated from Grhpr-knockdown PH2 C57BL/6 mouse assessed as relative oxalate output at 10 uM measured at 48 hrs in the presence of glycolate relative to control; format: cell-based; procedure, shortened: as §3
Hepatocyte [11] = assay: Inhibition of GO/LDHA in hyperoxaluric-primary hepatocyte isolated from Hoga1-knockdown PH3 C57BL/6 mouse assessed as relative oxalate output at 10 uM measured at 24 hrs in the presence of hydroxyproline relative to control; format: cell-based
Procedure, shortened: (§4)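 Hoga1-/- mouse primary hepatocytes challenged with 10 mM hydroxyproline, inhibitor 10 μM; extracellular oxalate measured by colorimetric kit 24 and 48 h after dosing, given as ratio to oxalate without inhibitor; negative values are below detection limit; mean of three/four replicates ± SD.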

Hepatocyte [12] = assay: Inhibition of GO/LDHA in hyperoxaluric-primary hepatocyte isolated from Hoga1-knockdown PH3 C57BL/6 mouse assessed as relative oxalate output at 10 uM measured at 48 hrs in the presence of hydroxyproline relative to control; format: cell-based; procedure, shortened: as §4
Hepatocyte [13] = assay: Cytotoxicity against hyperoxaluric-primary hepatocyte isolated from Hoga1-knockdown PH3 C57BL/6 mouse assessed as cell death at 10 uM by MTS assay; format: toxicity, cell-based; settings: hepatocytes, Hoga1-knockdown PH3, 10 µM
Procedure, shortened: (§5)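 Primary hepatocytes from Agxt1-/- (PH1, 5 mM glycolate), Grhpr-/- (PH2, 10 mM glycolate) or Hoga1-/- (PH3, 10 mM hydroxyproline) mice, incubated with inhibitor at 10 μM; viability followed through the oxalate assay by MTS tetrazolium method.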

Hepatocyte [14] = assay: Cytotoxicity against hyperoxaluric-primary hepatocyte isolated from Grhpr-knockdown PH2 C57BL/6 mouse assessed as cell death at 10 uM by MTS assay; format: toxicity, cell-based; settings: hepatocytes, Grhpr-knockdown PH2 (primary hyperoxaluria type 2); procedure, shortened: as §5
Hepatocyte [15] = assay: Cytotoxicity against hyperoxaluric-primary hepatocyte isolated from Agxt1-knockdown PH1 C57BL/6 mouse assessed as cell death at 10 uM by MTS assay; format: toxicity, cell-based; settings: hepatocytes, Agxt1-knockdown PH1, 10 µM; procedure, shortened: as §5
Hepatocyte [16] = assay: Inhibition of GO/LDHA in hyperoxaluric-primary hepatocyte isolated from Agxt1 knockdown PH1 C57BL/6 mouse assessed as reduction in extracellular oxalate concentration at 10 uM measured at 48 hrs in the presence of glycolate relative to control; format: cell-based; set-up: scale not given: the % may be the effect or the level left; procedure, shortened: as §2
[17] = Inhibition of GO/LDHA in hyperoxaluric-primary hepatocyte isolated from Agxt1 knockdown PH1 C57BL/6 mouse measured at 24 hrs in the presence of 5 mM glycolate; format: cell-based
Procedure, shortened: (§6)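 Agxt1-/- hepatocytes with 5 mM glycolate; eight inhibitor concentrations per replicate; extracellular oxalate measured colorimetrically at 24 or 48 h; EC50 as mean of three/four replicates ± SD.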

[18] = Inhibition of GO/LDHA in hyperoxaluric-primary hepatocyte isolated from Agxt1 knockdown PH1 C57BL/6 mouse measured at 48 hrs in the presence of 5 mM glycolate; format: cell-based; procedure, shortened: as §6
HEK293 = assay: Cytotoxicity against HEK293 cells assessed as reduction in cell viability upto 50 uM measured after 48 hrs by MTT assay; format: toxicity, cell-based; settings: human, hek293, 48 h
2-Hydroxyacid oxidase 1 [19] = molecular target: T3, 2-Hydroxyacid oxidase 1; assay: (§7) Non-competitive mixed inhibition of N-terminal His-tagged human recombinant glycolate oxidase expressed in Escherichia coli BL21 (DE3) cells assessed as inhibition constant using varying concentration of glycolate as substrate measured every 60 sec for 15 mins by Amplex red and horseradish peroxidase based fluorescence assay
2-Hydroxyacid oxidase 1 [20] = molecular target: T4, 2-Hydroxyacid oxidase 1; assay: as §7, with “mouse” for “human”
[21] = molecular target: T5, L-lactate dehydrogenase A chain; assay: Non-competitive inhibition of human recombinant LDHA assessed as inhibition constant using varying concentration of pyruvate as substrate preincubated for 10 mins followed by substrate addition and measured every 60 sec for 10 mins in the presence of NADH by fluorescence assay
[22] = molecular target: T6, L-lactate dehydrogenase B chain; assay: Non-competitive inhibition of human recombinant LDHB assessed as inhibition constant using varying concentration of pyruvate as substrate preincubated for 10 mins followed by substrate addition and measured every 60 sec for 10 mins in the presence of NADH by fluorescence assay
[23] = molecular target: T2, 2-Hydroxyacid oxidase 1 (Mus musculus); assay: Non-competitive mixed inhibition of N-terminal His-tagged mouse recombinant glycolate oxidase expressed in Escherichia coli BL21 (DE3) cells assessed as decrease in Vmax with increase in apparent Km using glycolate as substrate upto 60 microM
[24] = Inhibition of GO/LDHA in hyperoxaluric-primary hepatocyte isolated from Grhpr-knockdown PH2 C57BL/6 mouse measured at 24 hrs in the presence of 10 mM glycolate; format: cell-based
Procedure, shortened: (§8)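 Grhpr-/- hepatocytes with 10 mM glycolate; eight inhibitor concentrations per replicate; colorimetric extracellular oxalate at 24 or 48 h; EC50 as mean of three/four replicates ± SD.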

[25] = Inhibition of GO/LDHA in hyperoxaluric-primary hepatocyte isolated from Grhpr-knockdown PH2 C57BL/6 mouse measured at 48 hrs in the presence of 10 mM glycolate; format: cell-based; procedure, shortened: as §8

SMILES | inhibition [1] [%] | inhibition [2] [%] | IC50 (2-Hydroxyacid oxidase 1 [4]) [µM] | IC50 [5] [µM] | IC50 [6] [µM] | fold change (FC) (Hepatocyte [7]) | fold change (FC) (Hepatocyte [8]) | fold change (FC) (Hepatocyte [9]) | fold change (FC) (Hepatocyte [10]) | fold change (FC) (Hepatocyte [11]) | fold change (FC) (Hepatocyte [12]) | Activity (Hepatocyte [13]) | Activity (Hepatocyte [14]) | Activity (Hepatocyte [15]) | Activity (Hepatocyte [16]) [%] | EC50 [17] [µM] | EC50 [18] [µM] | Activity (HEK293) | further results
O=C(O)c1cc(-c2ccc(CN3CCCCC3)o2)ccc1O | < 50 | < 50 |  |  |  |  |  |  |  |  |  |  |  |  |  |  |  |  | 
N.O=C(O)c1cc(-c2ccc(CNc3ccc([N+](=O)[O-])cc3)o2)ccc1O |  |  | 5.4 | 1.5 | 5.9 | 0.04 | 0.5 | 0.6 | 0.88 | 0.18 | 0.1 | Non-Toxic | Non-Toxic | Non-Toxic | 50 | 0.6 | 1.6 | Non-Toxic | IC50 (2-Hydroxyacid oxidase 1 [3]): 10.3 µM
O=Cc1ccc(-c2ccc(O)c(C(=O)O)c2)o1 |  |  | 14.4 |  | 29 |  |  |  |  |  |  | Non-Toxic | Non-Toxic | Non-Toxic | 60 | 3.5 | 8.4 | Non-Toxic | Ki (2-Hydroxyacid oxidase 1 [19]): 18.2 µM; Ki (2-Hydroxyacid oxidase 1 [20]): 7.9 µM; Ki [21]: 1.4 µM; Ki [22]: 12.9 µM; inhibition [23]: Active; EC50 [24]: 1.8 µM; EC50 [25]: 1.9 µM
N.O=C(O)c1cc(-c2ccc(CNCc3ccccc3)o2)ccc1O | < 50 | < 50 |  | 2.5 | 3.3 | 0.18 | 0.63 |  |  |  |  | Non-Toxic | Non-Toxic | Non-Toxic |  |  |  |  | 
CC(C)(C)C(O)/C=C/c1ccc2c(c1)OCO2 (stereo not drawn) [STIRIPENTOL] |  |  |  |  |  |  |  | 0.27 | 0.33 | 0.7 | 0.49 | Non-Toxic | Non-Toxic | Non-Toxic |  |  |  |  | 
O=C(O)c1cc(-c2ccc(CNCc3cccnc3)o2)ccc1O | < 50 | < 50 |  |  |  |  |  |  |  |  |  |  |  |  |  |  |  |  | 
